This is an account of results in ChEMBL document CHEMBL1268807, “Discovery of small molecule inhibitors of the PH domain leucine-rich repeat protein phosphatase (PHLPP) by chemical and virtual screening” (J Med Chem, 2010).

The target in test [1] is T1, Protein phosphatase 1A (Homo sapiens) (UniProt P35813).
T1 sequence (whole entry): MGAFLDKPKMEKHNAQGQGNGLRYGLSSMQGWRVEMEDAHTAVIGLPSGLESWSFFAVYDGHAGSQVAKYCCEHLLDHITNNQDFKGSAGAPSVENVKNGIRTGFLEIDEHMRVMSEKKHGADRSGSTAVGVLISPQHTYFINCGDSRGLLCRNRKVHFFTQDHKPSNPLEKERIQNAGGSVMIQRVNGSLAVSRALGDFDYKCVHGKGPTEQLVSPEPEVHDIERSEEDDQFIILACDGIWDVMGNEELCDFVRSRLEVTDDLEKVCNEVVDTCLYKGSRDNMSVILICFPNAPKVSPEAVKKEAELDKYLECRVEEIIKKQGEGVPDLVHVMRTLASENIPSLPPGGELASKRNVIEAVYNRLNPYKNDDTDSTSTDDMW
Nature of the test: Inhibition of PP2Calpha at 10 uM. The gist of the method: (§1)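 PP1, PP2B or PP2Cα phosphatase domain with 8 mM pNPP in each enzyme's optimal buffer. Compound added; activity taken from A405 and expressed relative to DMSO control. At least three experiments, mean ± SEM.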

Test [2] has as its system COS-7. Nature of the test: Inhibition of PHLPP expressed in 24 hrs serum starved Cos7 cells assessed as half maximal increase of phosphorylation of Akt substrate after 30 mins by immunoblotting. Conditions: in the assay text read “after 35 mins” for “after 30 mins”. It counts as cell-based. In outline: (§2)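 COS 7 cells serum-starved 24 h in serum-free DMEM, then exposed 35 min at 37 °C to inhibitor over 4−400 or 3−300 μM; DMSO control. Lysates were immunoblotted for pSer473, pThr308, phospho-Akt-substrate motif, and actin. Densitometry normalized to actin and to DMSO (set to 1), fit to eq 2; four separate experiments, mean ± SEM.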
Background: In western blotting, separated proteins are transferred to a membrane and probed.

Test [3] deals with COS-7. As to the kind of experiment: Induction of apoptosis assessed as basal level of apoptotic cells in african green monkey COS7 cells at 50 uM after 24 hrs by trypan blue exclusion assay.
For test [4], the target named is T1, Protein phosphatase 1A (Homo sapiens). Nature of the test: Inhibition of PP2Calpha at 100 uM. In outline:
as §1

For test [5], the system named is HT-29 (Homo sapiens). Nature of the test: Inhibition of PHLPP in human HT29 cells assessed as increase of phosphorylation of Akt on Ser 473 at 100 to 250 uM after 24 hrs by immunoblotting relative to control.
The nature of test [6]: Inhibition of protein phosphatase 1 at 10 uM. The gist of the method: as §1
Test [7] in a line: Inhibition of PHLPP expressed in 24 hrs serum starved Cos7 cells assessed as increase of Akt phosphorylation after 30 mins by immunoblotting. Conditions: COS-7.
The target of test [8] is T2, PH domain leucine-rich repeat-containing protein phosphatase 2 (Homo sapiens) (UniProt Q6ZVD8).
T2 sequence (whole entry): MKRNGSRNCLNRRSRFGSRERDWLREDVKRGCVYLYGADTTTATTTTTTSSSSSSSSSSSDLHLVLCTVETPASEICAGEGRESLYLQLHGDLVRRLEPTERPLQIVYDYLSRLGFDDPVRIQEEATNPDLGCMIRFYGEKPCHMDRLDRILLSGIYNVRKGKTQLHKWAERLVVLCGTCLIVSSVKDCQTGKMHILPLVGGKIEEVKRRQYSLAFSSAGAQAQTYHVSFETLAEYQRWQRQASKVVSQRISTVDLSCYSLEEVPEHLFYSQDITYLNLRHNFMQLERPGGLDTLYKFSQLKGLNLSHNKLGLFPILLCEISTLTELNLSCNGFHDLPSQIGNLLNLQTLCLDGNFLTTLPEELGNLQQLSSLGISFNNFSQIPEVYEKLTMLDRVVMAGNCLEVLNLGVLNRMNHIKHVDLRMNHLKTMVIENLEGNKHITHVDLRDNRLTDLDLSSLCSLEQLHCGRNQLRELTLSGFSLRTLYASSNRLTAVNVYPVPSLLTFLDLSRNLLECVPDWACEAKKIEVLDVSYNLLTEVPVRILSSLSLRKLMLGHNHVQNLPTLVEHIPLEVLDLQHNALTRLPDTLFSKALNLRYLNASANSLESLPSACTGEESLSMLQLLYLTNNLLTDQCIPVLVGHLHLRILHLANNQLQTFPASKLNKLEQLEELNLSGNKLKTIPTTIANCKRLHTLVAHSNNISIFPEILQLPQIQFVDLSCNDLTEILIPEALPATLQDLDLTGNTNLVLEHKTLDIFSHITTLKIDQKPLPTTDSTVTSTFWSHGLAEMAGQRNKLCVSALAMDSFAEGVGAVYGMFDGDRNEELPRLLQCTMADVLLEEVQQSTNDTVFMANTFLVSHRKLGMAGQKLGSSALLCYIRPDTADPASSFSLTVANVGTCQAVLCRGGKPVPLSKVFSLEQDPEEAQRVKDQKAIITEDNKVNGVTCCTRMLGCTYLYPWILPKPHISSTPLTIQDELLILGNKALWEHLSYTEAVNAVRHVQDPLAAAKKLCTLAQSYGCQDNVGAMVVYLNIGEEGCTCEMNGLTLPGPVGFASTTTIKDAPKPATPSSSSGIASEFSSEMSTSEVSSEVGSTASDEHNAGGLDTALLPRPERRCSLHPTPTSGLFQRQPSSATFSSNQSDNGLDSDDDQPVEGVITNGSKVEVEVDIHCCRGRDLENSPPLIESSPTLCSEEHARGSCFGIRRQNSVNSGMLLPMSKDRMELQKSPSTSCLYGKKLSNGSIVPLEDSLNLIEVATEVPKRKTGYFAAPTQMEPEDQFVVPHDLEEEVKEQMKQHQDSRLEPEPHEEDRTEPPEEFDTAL
The note with it: 10 uM.

Test [9] has as its system COS-7. As to the kind of experiment: Inhibition of PHLPP expressed in 24 hrs serum starved Cos7 cells assessed as half maximal increase of phosphorylation on Thr308 after 30 mins by immunoblotting. Format: cell-based. Conditions: in the assay text read “after 35 mins” for “after 30 mins”. In outline:
as §2

Test [10] is described as follows: Inhibition of protein phosphatase 1 at 100 uM. The gist of the method: as §1
The target in test [11] is Serine/threonine protein phosphatase PP2B-alpha catalytic subunit (Homo sapiens) (UniProt P16298). Nature of the test: Inhibition of protein phosphatase 2B at 10 uM. In outline: as §1
Test [12] in a line: Inhibition of PHLPP in human […] cells assessed as increase of phosphorylation of GSK3 alpha/beta on Ser21/9 at 100 to 250 uM after 24 hrs by immunoblotting. It counts as cell-based. In outline: (§3)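 HT29 colon cells kept in DMEM with 5% FBS were given compounds (100 or 250 μM, DMSO vehicle) for 24 h, then lysed on ice. […] Densitometry normalized to actin and expressed relative to control lanes; three experiments, mean ± SEM.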

The nature of test [13]: Inhibition of PHLPP in human […] cells assessed as increase of phosphorylation of FoxO1/3alpha on Thr 24/32 at 100 to 250 uM after 24 hrs by immunoblotting. It counts as cell-based. The gist of the method: as §3

SMILES strings stand for the structures. Active and inactive are the calls of the source. The rule behind the calls is not given here.

As a reminder, the inhibition is how much of the control response was suppressed. Usually IC50 stands for the midpoint of a concentration-inhibition curve. Turning to `Nc1c(S(=O)(=O)O)cc(Nc2cccc(S(N)(=O)=O)c2)c2c1C(=O)c1ccccc1C2=O`, the inhibition result in [1], in test [6] and in [11] was “inactive” each time. Also, the Activity in test [2] was 36.4 µM; in test [9], 132 µM. The basal apoptotic cells in test [3] is 12%. For the same compound, the inhibition in [4] is 50%; in test [8], 80%; in [10], 50%. In addition, the inhibition entry in test [5], in test [12] and in [13] was “Active” in each case. Further, in [7], the IC50 amounted to 30 µM.
